High-throughput results: PubChem BioAssay, several laboratories
In the library only some 2.2% were active in any assay of this set; here they are far more common.
Runt-CBFb FRET = inhibitors of human RUNX1 Runt domain binding to CBFb; Cerulean-Runt/Venus-CBFb FRET ratio 530/480, 1 h; inhibition, % at 20 µM; 0.46% of 220,000 active;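 active = inhibition over about 50% at 20 µM in the single-dose screen, limit read from the data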;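 also: 0% = DMSO wells and 100% = excess unlabeled CBFb competitor control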
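Doses: 20 µM compound in 1% DMSO | Material: Cerulean-labeled Runt domain protein | Amount: Each fluorescent fusion protein 100 nM | Schedule: Two 1 h room-temperature incubations shielded from light | Measured by: FRET fluorescence | Evaluation: Loss of energy transfer signal | Controls: Unlabeled CBFb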
Hck Nef HTS = blocks Nef-activated human Hck kinase. P08631. Recombinant Hck-YEEI plus Nef, Z-Lyte FRET kinase assay. inhibition, % at 20 µM. 0.68% of 220,000 active;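 active = Hck-Nef kinase inhibition above about 50%, limit read from the data; inactive = inhibition below that limit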;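 also: 0% = DMSO with Hck plus Nef and 100% = Hck alone without Nef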
RanGTP-Impb inh = disruptors of Ran-importin-beta complex formation – biochemical, FRET, CFP-Ran, YFP-importin-beta, homogeneous, primary screen. 1.1% of 300,000 active. inhibition, % (concentration not given with the values). cell-free CFP-Ran/YFP-importin-beta FRET ratio. AID 2216;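 active = more than half of the replicate wells show a fall in the fluorescence ratio signal beyond about 16%, limit read from the data, passing the limit was not always enough; inconclusive = exactly half of the replicate wells pass the set limit; inactive = fewer than half of replicates pass the limit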;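 also: 0% = DMSO wells and 100% = Ran loaded with GDP instead of GTP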
Runt-SMMHC FRET = inhibitors of human RUNX1 Runt domain binding to CBFb-SMMHC | Q01196+Q13951 | Cerulean-Runt/Venus-CBFb-SMMHC FRET ratio 530/480, 1 h | inhibition, % at 20 µM | 0.74% of 220,000 active;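 active = mean inhibition across duplicate retests at 20 µM reaching about 50%, limit read from the data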;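 also: 0% = DMSO wells and 100% = wells with excess untagged CBFb-SMMHC; inhibitors lower the FRET ratio by blocking Runt binding to CBFb-SMMHC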
eIF4E-4G inh = blocks eIF4E binding to eIF4G | TR-FRET eIF4E-eIF4GI(517-606) binding, 2 h | inhibition, % at 21.7 µM | 0.37% of 220,000 active | AID 782;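 active = inhibition above about 30%, limit read from the data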;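 also: 0% = full FRET control wells and 100% = background wells lacking eIF4GI fragment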
PERK inhibitor = blocks human PERK kinase | Q9NZJ5 | CHO PERK-DD fusion, SEAP luminescence translation reporter | inhibition, % at 5.6 µM | 0.17% of 220,000 active | AID 1416;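 active = inhibition above the mean inhibition of all tested compounds plus 3 SD, set separately per screening campaign, cut at about 2.9% in these data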;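 also: PERK kinase domain activated by AP20187 dimerizer at 100 nM; 0% = DMSO with dimerizer and 100% = rapamycin at 8.4 µM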
Active calls of the source: *; [ ] = dose if it differs, or a comment.

Screening COC(C[C@H](O)[C@@H](C)[C@H](O)COCc1ccccc1)OC returned Runt-CBFb FRET 2, Hck Nef HTS 28, Runt-SMMHC FRET 3 and eIF4E-4G inh 4.
COC(=O)c1ccccc1NC(=O)c1cccc(NC(=O)c2ccc(Br)o2)c1C was read as Runt-CBFb FRET 1, Hck Nef HTS 0, RanGTP-Impb inh -2, Runt-SMMHC FRET 2, eIF4E-4G inh -1 and PERK inhibitor 0.
`COc1cc(C2C(C#N)=C(N)N(c3cccnc3)C3=C2C(=O)CCC3)ccc1O` (stereo not drawn) gave Runt-CBFb FRET 2, Hck Nef HTS 9, RanGTP-Impb inh 14, Runt-SMMHC FRET -13, eIF4E-4G inh 4 and PERK inhibitor 1.
Nc1cccc2c1C(=O)N(C(=O)/C=C/c1ccc(F)cc1)C2=O was read as Runt-CBFb FRET -58, Hck Nef HTS 11, RanGTP-Impb inh 5, Runt-SMMHC FRET 86*, eIF4E-4G inh -3 and PERK inhibitor 0.
CCc1cccc(C)c1NC(=O)Nc1ccc2c(c1)OCO2 was read as Runt-CBFb FRET 0, Hck Nef HTS 13, RanGTP-Impb inh 4, Runt-SMMHC FRET -2, eIF4E-4G inh -1 and PERK inhibitor 3.5*.
CCOc1ccc(C(Nc2cccnc2)c2cc(Cl)c3cccnc3c2O)cc1 (stereo not drawn) was read as Runt-CBFb FRET 33, Hck Nef HTS 51*, Runt-SMMHC FRET 21, eIF4E-4G inh 28 and PERK inhibitor -1.
Screening Nc1cccc2c1C(=O)N(CC(=O)NC13CC4CC(CC(C4)C1)C3)C2=O returned Runt-CBFb FRET 20, Hck Nef HTS 14, RanGTP-Impb inh 5, Runt-SMMHC FRET 93*, eIF4E-4G inh 4 and PERK inhibitor 1.
CCCn1nc(NC(=O)COC)c2cc3cc(C)ccc3nc21 was read as RanGTP-Impb inh 23*.
`CCOC(=O)C(C(=O)OCC)[C@@H]1CS(=O)(=O)C[C@H]1C(C(=O)OCC)C(=O)OCC` gave Runt-CBFb FRET 2, Hck Nef HTS -1, RanGTP-Impb inh 2, Runt-SMMHC FRET 2, eIF4E-4G inh 2 and PERK inhibitor 0.
For Nc1ncnc(Oc2cccc3cccnc23)c1[N+](=O)[O-] the results were Runt-CBFb FRET -1, Hck Nef HTS 3, RanGTP-Impb inh 1, Runt-SMMHC FRET -3, eIF4E-4G inh 1 and PERK inhibitor 1.
For O=C(Nc1ccc(-n2nncc2-c2ccco2)cc1)c1cccc(F)c1 the results were Runt-CBFb FRET 8, Hck Nef HTS -1, RanGTP-Impb inh 2, Runt-SMMHC FRET 0, eIF4E-4G inh 0 and PERK inhibitor -1.
CCNc1nc(C)c(CN(C(C)=O)c2ccccc2)nc1C#N was read as Runt-CBFb FRET 32, Hck Nef HTS 23, RanGTP-Impb inh 4, Runt-SMMHC FRET 91*, eIF4E-4G inh 1 and PERK inhibitor 0.
For COc1cc(CNc2ccc(N3CCCC3)cc2)ccc1OCc1ccccc1F the results were Runt-CBFb FRET 0, Hck Nef HTS 27, Runt-SMMHC FRET -3, eIF4E-4G inh 32*[fluorescence artefact?] and PERK inhibitor 0.
For O=C(O)CCC(=O)c1ccc2ccc3cccc4ccc1c2c34 the results were Runt-CBFb FRET 28, Hck Nef HTS 12, RanGTP-Impb inh 5, Runt-SMMHC FRET 69*, eIF4E-4G inh 4 and PERK inhibitor 1.
`O=C1NN(c2cccc(Br)c2)C(=O)/C1=C\c1ccc(O)cc1` gave RanGTP-Impb inh -2.
O=S(=O)(Nc1c(S(=O)(=O)c2ccccc2)c2nc3ccccc3nc2n1C1CCCCC1)c1ccccc1 was read as Runt-CBFb FRET 4, Hck Nef HTS 53*, RanGTP-Impb inh 6, Runt-SMMHC FRET 11, eIF4E-4G inh 4 and PERK inhibitor 1.
COC(=O)c1ccc(=O)c2nc3/c(=C/O)c(O)cc(=O)c3[nH]c12 was read as Runt-CBFb FRET 15, Hck Nef HTS 14, Runt-SMMHC FRET 52, eIF4E-4G inh 55* and PERK inhibitor 0.
Screening COC(=O)C1CCN(C(=O)C2CCN(C(=O)[C@@H](NS(=O)(=O)c3ccc(C)cc3)C(C)C)CC2)CC1 returned RanGTP-Impb inh -1.
Screening N=c1c(S(=O)(=O)c2ccc(Br)cc2)cc2c(=O)n3ccccc3nc2n1Cc1ccco1 returned RanGTP-Impb inh 4.
`CC(C)(C)c1csc(NC(=O)c2cccnc2)n1` gave RanGTP-Impb inh 36*.
`CC(=O)Nc1ccc(-c2ccc(NC(C)=O)cc2)cc1` gave Runt-CBFb FRET 0, Hck Nef HTS 21, RanGTP-Impb inh -3, Runt-SMMHC FRET -2, eIF4E-4G inh 3 and PERK inhibitor 2.
`Cc1ccccc1C(=O)NC(=S)Nc1ccc(N2CCOCC2)cc1` gave Runt-CBFb FRET 2, Hck Nef HTS 24, RanGTP-Impb inh -2, Runt-SMMHC FRET -2, eIF4E-4G inh 1 and PERK inhibitor 0.
O=C(c1ccc2c3c(cccc13)CC2)C1CCCN(Cc2cccnc2)C1 (stereo not drawn) was read as Runt-CBFb FRET -4, Hck Nef HTS 17, RanGTP-Impb inh -3, Runt-SMMHC FRET -4, eIF4E-4G inh 1 and PERK inhibitor -2.
`CCOC(=O)c1cc(-c2ccc(OC)cc2)nn1-c1ccccc1C(=O)O` gave Runt-CBFb FRET -1, Hck Nef HTS 12, RanGTP-Impb inh 0, Runt-SMMHC FRET -4, eIF4E-4G inh 34* and PERK inhibitor -1.
Screening CCCCCCCCCCCCCCCCn1cc[n+](C)c1 returned Runt-CBFb FRET -2, Hck Nef HTS 2, RanGTP-Impb inh 13, Runt-SMMHC FRET -2, eIF4E-4G inh 43* and PERK inhibitor 1.
CCn1c(CNC(=O)COc2ccc(C(C)C)cc2)nnc1SCC(=O)Nc1ccccc1C(C)C was read as Runt-CBFb FRET -7, Hck Nef HTS -1, RanGTP-Impb inh 6, Runt-SMMHC FRET 0, eIF4E-4G inh 5 and PERK inhibitor 0.
CCOC(=O)c1cc2c(=O)n3ccccc3nc2n(CCOC)c1=NC(=O)c1ccncc1 was read as Runt-CBFb FRET 62*, Hck Nef HTS 48, RanGTP-Impb inh 96*, Runt-SMMHC FRET 63*, eIF4E-4G inh 1 and PERK inhibitor -1.
